Compound activity as filed in PubChem BioAssay.
Only some compounds are listed: those with a hit (about 4.2% of all), similar ones and a draw of the others.
SENP1 inh: inhibitors of human SENP1 SUMO protease catalytic domain. recombinant SENP1 catalytic domain, CyPet-SUMO1-YPet FRET cleavage. 360,000 compounds, 0.21% hits. AID 624204. inhibition, % at 10 µM;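 active = inhibition at least 30% at 10 µM, raw YFP signal under a set limit, fluorescence ratio 0.5 to 1.5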
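Test system: hSENP1 catalytic domain, recombinant; Amount: 20 pM final SENP1 enzyme; Medium: Tris pH 8 buffer plus EDTA, NaCl, BME, BSA, NP40, catalase; Schedule: 50 min enzyme reaction, room temperature, light-protected; Technique: FRET fluorescence in CFP and YFP emission channels; Controls: no-enzyme wells low, DMSO-plus-enzyme wells high control.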
AHR activator: human AHR activation | P35869 | AHR-responsive luciferase reporter cells, luminescence | activation, % at 5 µM | 320,000 compounds, 2.5% hits | AID 2796; in the data active = activation above about 47%
HDAC3 inh: blocks human histone deacetylase 3; recombinant HDAC3, fluorogenic peptide/trypsin coupled, fluorescence; AID 2718; O15379; inhibition, % at 8.3 µM; 320,000 compounds, 0.15% hits; in the data active = inhibition above about 26%, passing the limit was not always enough
GAA850 FXN act: frataxin GAA850 promoter activation; HEK293 lucGAA850 FXN promoter luciferase reporter, 24 h; percent of 10 µM SAHA response; activation, % at 6 µM; 360,000 compounds, 0.56% hits;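 active = activation above the average of all compounds screened plus 3 SD, cutoff fixed separately per campaign, cut at about 7.5% in these data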
CTSL1 counter: counter-screen for PFM18AAP inhibitors: inhibitors of F. hepatica cathepsin L1; recombinant F. hepatica cathepsin L1, Z-Leu-Arg-MCA fluorescence; inhibition, % at 5.96 µM; 300,000 compounds, 0.49% hits; AID 1906;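 active = inhibition above the mean of all tested compounds plus 3 SD, set per screening campaign, cut at about 17% in these data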
PfM18AAP inh: blocks P. falciparum M18 aspartyl aminopeptidase | recombinant PfM18AAP, H-Glu-NHMec fluorogenic cleavage | inhibition, % at 7.35 µM | 290,000 compounds, 1.2% hits;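 active = inhibition above the campaign mean inhibition over all tested compounds plus 3 SD, cut at about 28% in these data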
A number is an active result.

For CS(=O)(=O)c1ccc(Nc2nc(C(N)c3ccccc3Cl)cs2)cc1 (centres undefined) the results were SENP1 inh inactive and GAA850 FXN act inactive.
For CC1CC1c1ccc(/C=C(\C#N)C(=O)Nc2ccccc2Cl)o1 (centres undefined) the results were SENP1 inh inactive, AHR activator 50, HDAC3 inh inactive, GAA850 FXN act inactive, CTSL1 counter inactive and PfM18AAP inh inactive.
For CCCCn1c(SCC(=O)NCCOC)nc2ccc(N3CCOCC3)cc2c1=O the results were SENP1 inh inactive, AHR activator inactive, HDAC3 inh inactive, GAA850 FXN act inactive, CTSL1 counter inactive and PfM18AAP inh inactive.
For Cc1cc(C)nc(/N=C2\NC(=O)CC(C(=O)O)N2c2ccc(Oc3ccccc3)cc2)n1 (centres undefined) the results were SENP1 inh inactive, AHR activator inactive, HDAC3 inh inactive, GAA850 FXN act inactive, CTSL1 counter 36.8 and PfM18AAP inh inactive.
Screening Cc1ccc2c(c1)N1C(=O)c3ccccc3C1C1=C(CC(C)(C)CC1=O)N2 (centres undefined) returned SENP1 inh inactive, AHR activator 50, HDAC3 inh inactive, GAA850 FXN act inactive, CTSL1 counter inactive and PfM18AAP inh inactive.
O=C(NCCN1CCCCCC1)C1CCC(CNS(=O)(=O)c2cccc3cccnc23)CC1 (centres undefined) was read as SENP1 inh inactive, AHR activator inactive, HDAC3 inh inactive, GAA850 FXN act inactive, CTSL1 counter 38.9 and PfM18AAP inh inactive.
Screening CSc1nc2c(c(=O)[nH]1)C(c1ccncc1)C(C(=O)OC(C)C)=C(C)N2 (centres undefined) returned SENP1 inh inactive, AHR activator 51, HDAC3 inh inactive, GAA850 FXN act inactive, CTSL1 counter inactive and PfM18AAP inh inactive.
`Cc1cc(C(=O)NN=C(Cc2ccccc2)Cc2ccccc2)c(C)o1` gave SENP1 inh inactive, AHR activator 57.7, HDAC3 inh inactive, GAA850 FXN act inactive, CTSL1 counter inactive and PfM18AAP inh inactive.
Oc1[nH]c(N=C2N=c3ccccc3=N2)c2ccccc12 was read as SENP1 inh inactive, AHR activator 58.5, HDAC3 inh inactive, GAA850 FXN act inactive, CTSL1 counter inactive and PfM18AAP inh inactive.
Screening CCN1CCCC1CNC(=O)CN(C)S(=O)(=O)c1ccc(Cl)cc1 (centres undefined) returned SENP1 inh inactive, AHR activator inactive, HDAC3 inh inactive, GAA850 FXN act inactive, CTSL1 counter inactive and PfM18AAP inh inactive.
Screening CC1CC(C)CN(S(=O)(=O)c2cccc(C(=O)OCCN3CCCC3=O)c2)C1 (centres undefined) returned SENP1 inh inactive, AHR activator inactive, HDAC3 inh inactive, GAA850 FXN act inactive, CTSL1 counter 18 and PfM18AAP inh inactive.
Screening C[C@H]1CNC(=O)c2c(C(=O)N3CCN(C(=O)OC(C)(C)C)CC3)ncn21 returned SENP1 inh inactive.
Screening CCOc1ccccc1/C=N/n1c(COc2ccccc2)n[nH]c1=S returned SENP1 inh inactive, AHR activator inactive, HDAC3 inh inactive, GAA850 FXN act inactive, CTSL1 counter inactive and PfM18AAP inh 31.
CCCC(=O)N1CCC1(C)C(=O)Nc1cc(OC)c(OC)c(OC)c1 (centres undefined) was read as SENP1 inh inactive and GAA850 FXN act inactive.
O=C(Nc1nnc(Cc2ccc([N+](=O)[O-])cc2)s1)c1ccc2c(c1)OCO2 was read as SENP1 inh inactive, AHR activator 54.9, HDAC3 inh inactive, GAA850 FXN act inactive, CTSL1 counter inactive and PfM18AAP inh inactive.
`CC1OC(CC(=O)O)CC2=C1C(=O)c1c(O)cccc1C2=O` (centres undefined) gave SENP1 inh inactive and GAA850 FXN act inactive.
Screening Cn1c(Cn2nnc3ccccc32)nnc1SCC(=O)N1c2ccccc2Sc2ccccc21 returned SENP1 inh inactive, AHR activator inactive, HDAC3 inh inactive, GAA850 FXN act inactive, CTSL1 counter 17 and PfM18AAP inh inactive.
For C=C1C(=O)O[C@H]2[C@H]1[C@@H](O)CC(=C)[C@@H]1CC(=O)[C@@H](C)[C@H]21 the results were SENP1 inh inactive, AHR activator inactive, HDAC3 inh inactive, GAA850 FXN act 9.3, CTSL1 counter inactive and PfM18AAP inh inactive.
O=C(O)c1ccccc1NC(=S)NC(=O)c1sc2ccccc2c1Cl was read as SENP1 inh inactive, AHR activator inactive, HDAC3 inh inactive, GAA850 FXN act inactive, CTSL1 counter inactive and PfM18AAP inh inactive.
Screening Cc1cc(-n2c(SCC(=O)NCc3cccs3)nc3n[nH]c(C)c3c2=N)ccc1Cl returned SENP1 inh inactive, AHR activator 70, HDAC3 inh inactive, GAA850 FXN act inactive, CTSL1 counter inactive and PfM18AAP inh inactive.
`CCOc1ccccc1NC(=O)c1sc2ncn(CC(=O)N3CCOCC3)c(=O)c2c1C` gave SENP1 inh inactive, AHR activator 54.7, HDAC3 inh inactive, GAA850 FXN act inactive, CTSL1 counter inactive and PfM18AAP inh inactive.
For Cc1sc2nc(SCC(=O)N3CCCCC3)[nH]c(=O)c2c1C the results were SENP1 inh inactive, AHR activator inactive, HDAC3 inh inactive, GAA850 FXN act inactive, CTSL1 counter inactive and PfM18AAP inh inactive.
For COc1cc(NC(=O)c2ccnc(N)c2)cc(C(=O)Nc2cccc(C(F)(F)F)c2)c1 the results were SENP1 inh inactive, AHR activator inactive, HDAC3 inh inactive, GAA850 FXN act inactive and CTSL1 counter inactive.
C=C(C)Cn1cnc2c(oc3nc4c(cc32)CCCC4)c1=O was read as SENP1 inh inactive, AHR activator inactive, HDAC3 inh inactive, GAA850 FXN act inactive, CTSL1 counter inactive and PfM18AAP inh inactive.
For O=C(N/N=C/c1c(Cl)cccc1Cl)c1ccccc1F the results were SENP1 inh inactive, AHR activator 59.9, HDAC3 inh inactive, GAA850 FXN act inactive, CTSL1 counter inactive and PfM18AAP inh inactive.
`Cc1cc(N/N=C/c2ccncc2)nc2ccccc12` gave SENP1 inh inactive, GAA850 FXN act inactive and PfM18AAP inh inactive.
Screening Nc1nc(=S)n(-c2ccccc2)[nH]1 returned SENP1 inh inactive, AHR activator inactive, HDAC3 inh inactive, CTSL1 counter inactive and PfM18AAP inh inactive.
Screening C=C(C(=O)Oc1ccccc1C(C)(C)C)c1ccccc1 returned AHR activator inactive and HDAC3 inh inactive.
O=C(Nc1cccc2nsnc12)c1ccc(-c2ccc(Br)cc2)o1 was read as SENP1 inh inactive, AHR activator 49, HDAC3 inh inactive, GAA850 FXN act inactive, CTSL1 counter inactive and PfM18AAP inh inactive.
Screening CC1(C(=O)NCc2cccs2)CCN1CCc1ccccc1 (centres undefined) returned SENP1 inh inactive and GAA850 FXN act inactive.
For O=C(Nc1cc([N+](=O)[O-])ccc1C(=O)Nc1cccnc1)c1ccccc1 the results were SENP1 inh inactive, AHR activator 66.1, HDAC3 inh inactive, GAA850 FXN act inactive, CTSL1 counter inactive and PfM18AAP inh inactive.
For CN(C)c1ccc(-c2nnc(-c3ccccc3F)o2)cc1 the results were SENP1 inh inactive, AHR activator 63, HDAC3 inh inactive, GAA850 FXN act inactive, CTSL1 counter inactive and PfM18AAP inh inactive.
